Screens: PubChem, Broad Institute
T cruzi intra: inhibitors of intracellular Trypanosoma cruzi; intracellular Trypanosoma cruzi in host cells, plate reader; activity score (inhibition), % at 5.01 µM; hit rate 4.9% among 22,000; AID 651903; in the data active = activity score above about 55%; inconclusive = no clear call, values can overlap the other calls;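 also: parasites and compound incubated about four days before reading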
INS-1E rescue: preserves ATP levels in cytokine-treated INS-1E cells | AID 488910 | hit rate 0.1% among 20,000 | INS-1E cytokine-induced death, ATP luminescence, 48 h; normalised: neutral wells 0, positive control 100 | protection from cytokine-induced ATP loss, % at 10 µM;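 active = mean replicate protection from cytokine-induced ATP loss at least 50% and at least 75% of replicates each reaching 50%; inconclusive = meets only one of the two criteria, mean or replicate share; inactive = fails both the mean and replicate share criteria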
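Material: INS-1E rat cells; Quantity: 8000 cells/well; Buffer or medium: phenol-red-free RPMI with 5% fetal bovine serum; Probe or stimulus: cytokine cocktail of IFN-γ, TNF-α and IL-1β; Compound dosing: single test concentration per compound, delivered by pin transfer; Incubation: 48 h co-treatment, 10 min post-lysis read; Signal: CellTiter-Glo luminescence.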
A1 apoptosis 2: A1 inhibition read as caspase activation; AID 2465; MEF A1-2A-BIM cells, caspase-Glo luminescence, 3 h; percent of clofoctol response, DMSO zero; caspase activation, % (no concentration beside the values); 24,000 tested, under 10 active; in the data active = caspase activation above about 5.9%; inconclusive = no clear call, values can overlap the other calls; inactive = below about 2.2%
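Material: mouse embryonic fibroblasts co-expressing A1 and BIM (A1-2A-BIM), primed for A1 dependence / Quantity: 2500 cells/well / Buffer or medium: RPMI-1640 growth medium with 10% FBS / Doses: 50 nL compound per well, pinned / Schedule: 3 h compound exposure at 37 °C / Signal: Caspase-Glo luminescence (DEVD substrate) / Measure: Caspase-3/7 activation, seen as rise in luminescence signal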
Numbers stand for hits; – = inactive; ? = inconclusive; · = no result given. Many of the other results were omitted from the sample, so hits are more common in it than they were.

SMILES | T cruzi intra | INS-1E rescue | A1 apoptosis 2
C[C@@H]1CN([C@@H](C)CO)C(=O)Cc2cc(NC(=O)Nc3ccc(C(F)(F)F)cc3)ccc2O[C@@H]1CN(C)Cc1ccc(C(F)(F)F)cc1 | 64 | – | ·
C=CCOC(=O)[C@H]1[C@@H]2C(=O)O[C@@H](c3ccccc3)[C@@H](c3ccccc3)N2[C@@H](c2ccc(OCCOC(=O)[C@@H]3C[C@@H]4C(=O)NCC(=O)N4[C@@H]3c3ccc(O)cc3)cc2)[C@]12C(=O)Nc1ccc(I)cc12 | · | · | –
C[C@@H]1CN([C@H](C)CO)C(=O)Cc2cc(NC(=O)Nc3ccc(F)cc3)ccc2O[C@@H]1CN(C)Cc1ccc(-c2ccccc2)cc1 | 61 | – | ·
C[C@H](CO)N1C[C@H](C)[C@H](CN(C)CC2CCCCC2)Oc2ccc(NC(=O)Nc3ccc4c(c3)OCO4)cc2CC1=O | – | – | –
COc1ccc(S(=O)(=O)Nc2ccc3c(c2)C(=O)N([C@H](C)CO)C[C@H](C)[C@@H](CN(C)C(=O)Nc2c(C)noc2C)OCCCC[C@@H](C)O3)cc1 | – | – | ·
C[C@H]1CN([C@@H](C)CO)C(=O)Cc2cc(NC(=O)Nc3ccc(C(F)(F)F)cc3)ccc2O[C@H]1CN(C)Cc1ccc(C(F)(F)F)cc1 | 82 | – | ·
COc1ccc(S(=O)(=O)N(C)C[C@@H]2Oc3c(NC(=O)CCCCCC(=O)Nc4ccccc4N)cccc3C(=O)N([C@H](C)CO)C[C@@H]2C)cc1 | – | – | –
C[C@@H]1CCCCO[C@H](CN(C)C(=O)c2ccncc2)[C@@H](C)CN([C@H](C)CO)C(=O)c2cc(NS(=O)(=O)c3cccs3)ccc2O1 | – | – | ·
C[C@@H]1CCCCO[C@@H](CN(C)CC2CCCCC2)[C@H](C)CN([C@@H](C)CO)C(=O)c2cc(NC(=O)Nc3cccc4ccccc34)ccc2O1 | · | · | –
COc1ccc(S(=O)(=O)N(C)C[C@H]2Oc3ccc(NC(=O)Cn4cnnn4)cc3C(=O)N([C@@H](C)CO)C[C@H]2C)cc1 | – | – | –
C[C@H](CO)N1C[C@H](C)[C@H](CN(C)C(=O)Nc2ccccc2)Oc2ncc(-c3cccc(C(F)(F)F)c3)cc2C1=O | 64 | · | –
C[C@@H]1CN([C@H](C)CO)C(=O)Cc2cc(NC(=O)Nc3ccc(F)cc3)ccc2O[C@@H]1CN(C)CC1CC1 | · | · | –
COc1ccc([Si](C)(C)[C@H]2[C@H](CCO)O[C@@]3(C(=O)N(Cc4ccccc4)c4ccc(NC(=O)[C@H](C)O)cc43)[C@@H]2C)cc1 | · | · | –
Cc1cccc(CN(C)C[C@@H]2Oc3ncc(-c4cccc(F)c4)cc3C(=O)N([C@H](C)CO)C[C@@H]2C)c1 | – | · | –
C[C@@H]1CCCCO[C@@H](CN(C)Cc2ccc(Cl)c(Cl)c2)[C@@H](C)CN([C@H](C)CO)C(=O)c2cc(NS(=O)(=O)c3cccs3)ccc2O1 | 68 | – | –
C[C@H]1CN([C@@H](C)CO)C(=O)Cc2cc(NC(=O)C3CC3)ccc2O[C@@H]1CN(C)Cc1ccc(C(F)(F)F)cc1 | 74 | – | –
C[C@@H]1CN([C@H](C)CO)C(=O)Cc2cc(NC(=O)Nc3ccc(C(F)(F)F)cc3)ccc2O[C@H]1CN(C)C(=O)Nc1ccc(C(F)(F)F)cc1 | – | – | –
C[C@@H]1CCCCO[C@H](CN(C)CC2CCCCC2)[C@@H](C)CN([C@H](C)CO)C(=O)c2cc(NC(=O)Nc3cccc4ccccc34)ccc2O1 | 63.5 | – | ·
C[C@H]1CN([C@@H](C)CO)C(=O)Cc2cc(NC(=O)Nc3ccc(C(F)(F)F)cc3)ccc2O[C@H]1CN(C)S(=O)(=O)c1ccc(F)cc1 | – | – | –
C[C@@H]1CN([C@H](C)CO)C(=O)Cc2cc(NC(=O)C3CC3)ccc2O[C@H]1CN(C)Cc1ccc(-c2ccccc2)cc1 | – | – | –
C[C@@H]1CN([C@@H](C)CO)C(=O)c2cccc(NS(C)(=O)=O)c2O[C@@H]1CN(C)S(=O)(=O)c1ccc(F)cc1 | – | – | ·
C[C@H]1CN([C@@H](C)CO)C(=O)c2cc(NC(=O)CCN3CCOCC3)ccc2O[C@@H]1CN(C)S(=O)(=O)c1ccc(F)cc1 | – | – | ·
Cc1cc(C(=O)Nc2cccc3c2O[C@@H](CN(C)C)[C@@H](C)CN([C@@H](C)CO)C3=O)n(C)n1 | – | – | ·
C[C@H]1CN([C@@H](C)CO)C(=O)c2cc(NC(=O)Cc3cn(C)c4ccccc34)ccc2O[C@H]1CN(C)Cc1ccc(C(F)(F)F)cc1 | 43 | · | –
COc1ccc(NC(=O)Nc2ccc3c(c2)C(=O)N([C@H](C)CO)C[C@@H](C)[C@H](CN(C)Cc2ccncc2)O3)cc1 | – | – | ·
SMILES | T cruzi intra | INS-1E rescue | A1 apoptosis 2
C[C@H]1CN([C@@H](C)CO)C(=O)c2cccc(NC(=O)c3ccncc3)c2O[C@H]1CN(C)Cc1ccccc1 | 81 | – | ·
COc1ccc(S(=O)(=O)N(C)C[C@@H]2Oc3c(NC(=O)c4nc5ccccc5s4)cccc3C(=O)N([C@H](C)CO)C[C@@H]2C)cc1 | 70 | – | –
Cc1ccc(S(=O)(=O)Nc2ccc3c(c2)CC(=O)N([C@H](C)CO)C[C@@H](C)[C@H](CN(C)Cc2ccc4c(c2)OCO4)O3)cc1 | 61 | – | –
C[C@H](CO)N1C[C@H](C)[C@@H](CN(C)S(=O)(=O)c2ccc(Cl)cc2)Oc2c(NC(=O)Nc3ccc(C(F)(F)F)cc3)cccc2C1=O | – | – | –
C[C@@H]1CN([C@H](C)CO)C(=O)c2cc(NC(=O)Nc3ccc(C(F)(F)F)cc3)ccc2O[C@@H]1CN(C)CC1CCCCC1 | – | – | ·
C[C@H]1CN([C@@H](C)CO)C(=O)Cc2cc(NC(=O)Cc3cn(C)c4ccccc34)ccc2O[C@H]1CN(C)Cc1ccc(C(=O)Nc2ccccc2N)cc1 | 66 | – | ·
C[C@H]1CN([C@@H](C)CO)C(=O)Cc2cc(NC(=O)Nc3ccc(F)cc3)ccc2O[C@H]1CN(C)Cc1ccc(C(=O)O)cc1 | – | – | –
C[C@H](CO)N1C[C@H](C)[C@H](CN(C)S(=O)(=O)c2ccc(Cl)cc2)Oc2ccc(NC(=O)Cn3cnnn3)cc2C1=O | – | – | –
C[C@@H]1CN([C@H](C)CO)C(=O)Cc2cc(N(C)C)ccc2O[C@@H]1CN(C)Cc1ccc(C(=O)Nc2ccccc2N)cc1 | 63 | – | –
C[C@H]1CN([C@@H](C)CO)C(=O)c2cccc(NC(=O)c3ccncc3)c2O[C@H]1CN(C)C(=O)Nc1ccc(F)cc1 | 64 | – | ·
COc1ccc(S(=O)(=O)Nc2ccc3c(c2)CC(=O)N([C@H](C)CO)C[C@@H](C)[C@H](CN(C)Cc2ccc(C(=O)Nc4ccccc4N)cc2)O3)cc1 | · | · | –
COc1ccc(NC(=O)Nc2ccc3c(c2)CC(=O)N([C@H](C)CO)C[C@@H](C)[C@@H](CN(C)Cc2ccc4c(c2)OCO4)O3)cc1 | – | – | –
COc1ccc(S(=O)(=O)N(C)C[C@@H]2Oc3c(NC(=O)c4ccc(-c5nccs5)cc4)cccc3C(=O)N([C@H](C)CO)C[C@@H]2C)cc1 | 73.7 | – | –
Cc1noc(C)c1NC(=O)N(C)C[C@@H]1Oc2ccc(NC(=O)C3CCCCC3)cc2C(=O)N([C@@H](C)CO)C[C@@H]1C | – | – | ·
C[C@@H]1CN([C@@H](C)CO)C(=O)c2cccc(NC(=O)CCCCCC(=O)Nc3ccccc3N)c2O[C@H]1CN(C)CC1CCCCC1 | 73.7 | – | ·
C[C@@H]1CCCCO[C@@H](CN(C)Cc2ccncc2)[C@@H](C)CN([C@H](C)CO)C(=O)c2cc(NC(=O)Nc3ccc(C(F)(F)F)cc3)ccc2O1 | 57 | – | ·
Cc1cc(C(=O)Nc2cccc3c2O[C@H](CN(C)C(=O)Nc2ccccc2)[C@H](C)CN([C@H](C)CO)C3=O)n(C)n1 | – | – | –
COc1ccc(NC(=O)N(C)C[C@H]2Oc3ccc(NS(=O)(=O)c4ccc(Cl)cc4)cc3CC(=O)N([C@H](C)CO)C[C@H]2C)cc1 | – | – | ·
